According to ChEMBL document CHEMBL1125415, “Antihyperglycemic activity of novel substituted 3H-1,2,3,5-oxathiadiazole 2-oxides” (1992):

Tests used:
Mus musculus [1] = assay: Antihyperglycemic activity in mice at a dose of 100 mg/kg; type: functional
How it was run: (§1)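 Diabetic db/db mice, after exclusion of the five most extreme baseline glucose values, randomized into groups of equal mean plasma glucose, 4-6 per group. Oral dosing in 2% Tween 80/saline on afternoons of days 1-3 (fed), and day 4 after 3 h fast. Plasma glucose at 2 and 4 h post-dose; mean expressed as % change from day-1 baseline versus vehicle; ANOVA with one-sided Dunnett's test.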

Mus musculus [2] = assay: Antihyperglycemic activity in mice at a dose of 20 mg/kg; type: functional; how it was run: as §1

SMILES | Decrease (Mus musculus [1]) [%] | Decrease (Mus musculus [2]) [%]
O=S1NC(CC2=Cc3ccccc3CC2)=NO1 (stereo not given) | -53 | -23
Cc1ccc2occ(CC3=NOS(=O)N3)c2c1 (stereo not given) | -42 | <-15
O=S1NC(Cc2coc3ccc(Br)cc23)=NO1 (stereo not given) | <15 | <-15
O=S1NC(Cc2coc3c(Cl)cc(Cl)cc23)=NO1 (stereo not given) | -29 | <-15
O=S1NC(Cc2c[nH]c3ccc(Br)cc23)=NO1 (stereo not given) | -30 | -22
O=S1NC(CC2CCc3ccccc3C2)=NO1 (stereo not given) | -22 | <-15
O=S1NC(Cc2cc3cc(Cl)ccc3o2)=NO1 (stereo not given) | -23 | <-15
CC(C)(C)c1ccc(CC2=NOS(=O)N2)cc1 (stereo not given) | <15 | <-15
Cc1ccc(CC2=NOS(=O)N2)cc1C (stereo not given) | <15 | <-15
O=S1NC(Cc2cc3cc(Br)ccc3s2)=NO1 (stereo not given) | -29 | -20
O=S1NC(Cc2coc3ccccc23)=NO1 (stereo not given) | -28 | <-15
O=S1NC(Cc2ccc3ccccc3c2)=NO1 (stereo not given) | -63 | -37
O=S1NC(CC2=C(Cl)c3ccccc3CC2)=NO1 (stereo not given) | – | -27
O=S1NC(Cc2ccc3c(c2)CCCC3)=NO1 (stereo not given) | <15 | <-15
O=S1NC(Cc2ccc(Br)cc2F)=NO1 (stereo not given) | -28 | -17
O=S1NC(Cc2cc3ccccc3s2)=NO1 (stereo not given) | -42 | <-15
O=S1NC(Cc2cc3ccc(F)cc3o2)=NO1 (stereo not given) | -18 | <-15

SMILES | Decrease (Mus musculus [1]) [%] | Decrease (Mus musculus [2]) [%]
O=S1NC(CC2CCc3ccccc32)=NO1 (stereo not given) | <15 | <-15
O=S1NC(Cc2cc3cc(F)ccc3o2)=NO1 (stereo not given) | -25 | <-15
O=S1NC(Cc2cccc(C(F)(F)F)c2)=NO1 (stereo not given) | -34 | <-15
O=S1NC(Cc2cc3cc(Cl)ccc3s2)=NO1 (stereo not given) | -24 | <-15
O=S1NC(Cc2coc3c(Cl)cccc23)=NO1 (stereo not given) | -54 | -26
O=S1NC(Cc2cc3ccccc3o2)=NO1 (stereo not given) | <15 | <-15
O=S1NC(Cc2ccc(OCCc3ccccc3)cc2)=NO1 (stereo not given) | -56 | <-15
O=S1NC(Cc2coc3ccc(Cl)cc23)=NO1 (stereo not given) | – | <-15
O=S1NC(Cc2cc3cc(F)ccc3s2)=NO1 (stereo not given) | <15 | <-15
O=S1NC(Cc2ccc3c(c2)CCC3)=NO1 (stereo not given) | <15 | <-15
O=S1NC(Cc2ccc(OCc3ccccc3)cc2)=NO1 (stereo not given) | <-15 | –
O=S1NC(Cc2ccc(-c3ccccc3)cc2)=NO1 (stereo not given) | <15 | <-15
O=S1NC(Cc2csc3ccccc23)=NO1 (stereo not given) | -30 | <-15
O=S1NC(Cc2coc3cc(Cl)ccc23)=NO1 (stereo not given) | -22 | <-15
O=S1NC(Cc2cccc(Cl)c2)=NO1 (stereo not given) | -40 | <-15
O=S1NC(Cc2c[nH]c3ccccc23)=NO1 (stereo not given) | -22 | <-15
CC1(COc2ccc(CC3SC(=O)NC3=O)cc2)CCCCC1 (stereo not given) [CIGLITAZONE] | -29 | <-15
